Data set [1] deals with Calf thymus DNA. Nature of the data set: Binding affinity to calf thymus DNA assessed as inhibition of DNA-dependent Escherichia coli RNA polymerase activity by measuring [14C]ATP incorporation by liquid scintillation spectrometer analysis. It counts as nucleic-acid assay, Bos taurus. Conditions: for IC50: read-out: I50; for inhibition: Bos taurus. The method, boiled down:
(§1)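 0.125 mL mix: Tris-HCl pH 8.0 5 μmol, MgCl2 1.25 μmol, β-mercaptoethanol 1.25 μmol, CTP/UTP/GTP 0.019 μmol each, [8-14C]ATP 0.019 μmol, calf thymus DNA 3.65 μg. Compound in 5 μL MeOH (MeOH-only controls) added before the E. coli enzyme. Incubated 10 min at 37. Acid-insoluble label collected by filter-disk method and scintillation counted. Triplicates.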

A short description of data set [2]: Retardation factor of the compound using n-BuOH-AcOH-H2O at ratio of 3:1:2 as solvent system by silica gel based chromatography. It counts as physicochemical.
Data set [3] has as its system P388. Nature of the data set: Antitumor activity against mouse P388 cells assessed as mean animal survival time at 12.5 mg/kg administered qd for 1 to 9 days relative to control. It counts as functional. The method, boiled down:
(§2)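 P-388 leukemia survival test. The value is T/C: mean or median survival time of treated animals divided by that of control animals, expressed as a percentage. A compound counts as active if it gives reproducible T/C values of 125% or more.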

Data set [4] relates to P388. Kind of data set: Antitumor activity against mouse P388 cells assessed as mean animal survival time at 25 mg/kg administered qd for 1 to 9 days relative to control. It is filed as functional. The method, boiled down:
as §2

The test system of data set [5] is Calf thymus DNA. Kind of data set: Binding affinity to calf thymus DNA assessed as change in melting temperature at 10 uM by spectrophotometer analysis. It is filed as nucleic-acid assay. Conditions: Bos taurus. The method in brief: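 Drug at 1×10^-5 M with 15 μg/mL calf thymus DNA in 5 mM phosphate buffer, pH 7.4. Absorbance followed at 260 nm while temperature rose at 1.0 °C/min to give the melting temperature.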

Data set [6] has as its system Calf thymus DNA. Nature of the data set: Binding affinity to calf thymus DNA assessed as inhibition of DNA-dependent Escherichia coli RNA polymerase activity by measuring [14C]ATP incorporation at 0.1 mM by liquid scintillation spectrometer analysis. It counts as nucleic-acid assay. Conditions: Bos taurus. The method in brief: as §1
Data set [7] has as its system Calf thymus DNA. Nature of the data set: Binding affinity to calf thymus DNA assessed as inhibition of DNA-dependent Escherichia coli RNA polymerase activity by measuring [14C]ATP incorporation at 50 uM by liquid scintillation spectrometer analysis. It is filed as nucleic-acid assay. As to conditions: Bos taurus. The method, boiled down:
as §1

For data set [8], the system named is Calf thymus DNA. Nature of the data set: Binding affinity to calf thymus DNA assessed as inhibition of DNA-dependent Escherichia coli RNA polymerase activity by measuring [14C]ATP incorporation at 10 uM by liquid scintillation spectrometer analysis. It is filed as nucleic-acid assay. As to conditions: Bos taurus. The method, boiled down: as §1
The test system of data set [9] is Calf thymus DNA. Nature of the data set: Binding affinity to calf thymus DNA assessed as inhibition of DNA-dependent Escherichia coli RNA polymerase activity by measuring [14C]ATP incorporation at 7.5 uM by liquid scintillation spectrometer analysis. Conditions: Bos taurus. It is filed as nucleic-acid assay. The method in brief:
as §1

For data set [10], the system named is Calf thymus DNA. Kind of data set: Binding affinity to calf thymus DNA assessed as inhibition of DNA-dependent Escherichia coli RNA polymerase activity by measuring [14C]ATP incorporation at 5 uM by liquid scintillation spectrometer analysis. It is filed as nucleic-acid assay. As to conditions: Bos taurus. The method in brief:
as §1

Data set [11] has as its system Calf thymus DNA. Kind of data set: Binding affinity to calf thymus DNA assessed as inhibition of DNA-dependent Escherichia coli RNA polymerase activity by measuring [14C]ATP incorporation at 2.5 uM by liquid scintillation spectrometer analysis. It counts as nucleic-acid assay. As to conditions: Bos taurus. The method in brief:
as §1

Data set [12] has as its system P388. Kind of data set: Antitumor activity against mouse P388 cells assessed as mean animal survival time at 100 mg/kg administered qd for 1 to 9 days relative to control. It is filed as functional. The method, boiled down: as §2
For data set [13], the system named is P388. Kind of data set: Antitumor activity against mouse P388 cells assessed as mean animal survival time at 400 mg/kg administered qd for 1 to 9 days relative to control. It counts as functional. The method in brief:
as §2

Data set [14] has as its system P388. Kind of data set: Antitumor activity against mouse P388 cells assessed as mean animal survival time at 6.25 mg/kg administered qd for 1 to 9 days relative to control. It counts as functional. The method in brief:
as §2

`Cc1cc(NCCCNCCCNc2cc(C)nc3cc(N)ccc23)c2ccc(N)cc2n1.Cl`: the IC50 in [1] came to 6 µM. The Rf in [2] was found to be 0.57.

In general, T/C refers to the ratio of treated to control. Consider `Cc1cc(NCCCCCCCNc2cc(C)nc3cc([N+](=O)[O-])ccc23)c2ccc([N+](=O)[O-])cc2n1.Cl`, for which, in [3], the T/C was 149%. Besides, the Rf in data set [2] was 0.79.

As for `CC(=O)O.Cc1cc(NCCCCCCNc2cc(C)nc3cc(N)ccc23)c2ccc(N)cc2n1`, the T/C in [4] was 158%.

Consider `Cc1cc(NCCCCNCCCNc2cc(C)nc3cc(N)ccc23)c2ccc(N)cc2n1.Cl`, for which the IC50 in [1] is 6 µM. Also, the Rf in data set [2] amounted to 0.5.

A word on the ΔTm: it is the change in melting temperature against a reference sample. Broadly, the inhibition is the drop in the measured response relative to a control, in per cent. Regarding `Cc1cc(NCCCCCCNc2cc(C)nc3cc(N)ccc23)c2ccc(N)cc2n1`, the ΔTm in [5] came to 19 °C. Moreover, the inhibition in data set [6] worked out at 97%; in [7], 93%; in data set [8], 91%; in data set [9], 50%; in [10], 29%; in data set [11], 0%. Also, in [1], the inhibition entry was “Dose-dependent effect”.

Take `Cc1cc(NCCCCCCCCNc2cc(C)nc3cc(N)ccc23)c2ccc(N)cc2n1`: the ΔTm in data set [5] came out at 18.5 °C. In addition, the inhibition amounted to 97% in data set [6]; 95% in data set [7]; 95% in data set [8]; 91% in data set [9]; 38% in data set [10]; 0% in data set [11]. For the same molecule, in data set [1], the inhibition entry was “Dose-dependent effect”.

For `Cc1cc(NCCCCNCCCNc2cc(C)nc3cc([N+](=O)[O-])ccc23)c2ccc([N+](=O)[O-])cc2n1.Cl`, the T/C in data set [3] turned out to be 150%. In addition, the Rf in data set [2] stood at 0.73.

As for `Cc1cc(NCCCCCCCNc2cc(C)nc3cc(N)ccc23)c2ccc(N)cc2n1`, the ΔTm in data set [5] stood at 17 °C. Also, the inhibition was found to be 98% in data set [6]; 98% in data set [7]; 63% in data set [8]; 24% in data set [9]; 0% in data set [10]; 0% in data set [11]. Also, the inhibition entry in [1] is “Dose-dependent effect”.

As to `CC(=O)O.Cc1cc(NCCCNCCCNc2cc(C)nc3cc(N)ccc23)c2ccc(N)cc2n1`, the T/C in [3] is reported as 150%.

For the molecule `Cc1cc(NCCCCCCCCNc2cc(C)nc3cc(N)ccc23)c2ccc(N)cc2n1.Cl`, the IC50 in data set [1] is 6 µM. Also, the Rf in data set [2] amounted to 0.7.

In the case of `Cc1cc(NCCCCCCNc2cc(C)nc3cc([N+](=O)[O-])ccc23)c2ccc([N+](=O)[O-])cc2n1.Cl`, in data set [12], the T/C is reported as 99%. For the same molecule, the Rf in data set [2] was 0.77.

Turning to `Cc1cc(NCCCCCCNc2cc(C)nc3cc(N)ccc23)c2ccc(N)cc2n1.Cl`, the IC50 in data set [1] is 6 µM. Also, the Rf in data set [2] is reported as 0.6.

For `Cc1cc(NCCCCCCNc2cc(C)nc3ccc(N)cc23)c2cc(N)ccc2n1.Cl`, the T/C in data set [13] is 254%. Further, in data set [5], the ΔTm was 18 °C.

In the case of `Cc1cc(NCCCNCCCNc2cc(C)nc3cc([N+](=O)[O-])ccc23)c2ccc([N+](=O)[O-])cc2n1.Cl`, the T/C in [4] came out at 150%. In data set [2], the Rf worked out at 0.69.

As for `CC(=O)O.Cc1cc(NCCCCCCCCNc2cc(C)nc3cc(N)ccc23)c2ccc(N)cc2n1`, in data set [14], the T/C is 134%.

On to `CC(=O)O.Cc1cc(NCCCCCCCNc2cc(C)nc3cc(N)ccc23)c2ccc(N)cc2n1`, for which the T/C in data set [14] was found to be 196%.

On to `Cc1cc(NCCCCNCCCNc2cc(C)nc3cc(N)ccc23)c2ccc(N)cc2n1`, for which, in [5], the ΔTm was found to be 19.5 °C. Also, the inhibition came to 92% in data set [6]; 94% in data set [7]; 95% in data set [8]; 38% in data set [9]; 17% in data set [10]; 0% in data set [11]. For the same molecule, in [1], the inhibition entry was “Dose-dependent effect”.

Turning to `Cc1cc(NCCCNCCCNc2cc(C)nc3cc(N)ccc23)c2ccc(N)cc2n1`, the ΔTm in [5] was 22.5 °C. Also, the inhibition stood at 94% in data set [6]; 98% in data set [7]; 96% in [8]; 31% in data set [9]; 9% in data set [10]; 0% in data set [11]. Moreover, the inhibition entry in [1] was “Dose-dependent effect”.

In the case of `Cc1cc(NCCCCCCCCNc2cc(C)nc3cc([N+](=O)[O-])ccc23)c2ccc([N+](=O)[O-])cc2n1.Cl`, the T/C in data set [3] is 110%. For the same molecule, in data set [2], the Rf came to 0.8.

With `CC(=O)O.Cc1cc(NCCCCNCCCNc2cc(C)nc3cc(N)ccc23)c2ccc(N)cc2n1`, in data set [4], the T/C is reported as 165%.

As for `Cc1cc(NCCCCCCCNc2cc(C)nc3cc(N)ccc23)c2ccc(N)cc2n1.Cl`, the IC50 in [1] came to 6 µM. For the same molecule, the Rf in data set [2] is reported as 0.63.

These data come from ChEMBL document CHEMBL3272200, “Synthsis and antitumor properties of bis(quinaldine) derivatives” (J Med Chem, 1977).
